Assay results: ChEMBL document CHEMBL1165881, “Synthesis and cytotoxicity evaluation of (tetrahydro-beta-carboline)-1,3,5-triazine hybrids as anticancer agents” (Eur J Med Chem, 2010)
Activity calls are given as the source filed them. No cut-off for these calls is given here.

How the values were obtained:
[1] = Cytotoxicity against mouse NIH/3T3 cells after 72 hrs by MTT assay; type: cell-based, NIH3T3
Summary of the method: (§1)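 Seeded at 5000–10000 cells/well, incubated at 37 °C in CO2 with compounds at a range of concentrations, controls included, in triplicate wells. After 72 h, MTT solution (5 mg/mL) added; absorbance read at 540 nm. % cytotoxicity = 100 × [1 − (X/R1)] versus control absorbance; IC50 by nonlinear regression. Values are means of at least two independent experiments, three determinations each.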

[2] = test system: DU-145; assay: Cytotoxicity against human DU145 cells after 72 hrs by MTT assay; type: functional, cell-based; summary of the method: as §1
[3] = test system: A549; assay: Cytotoxicity against human […] cells after 72 hrs by MTT assay; type: functional, cell-based; summary of the method: as §1
[4] = test system: KB; assay: Cytotoxicity against human KB cells after 72 hrs by MTT assay; type: functional, cell-based; summary of the method: as §1
[5] = test system: K562; assay: Cytotoxicity against human K562 cells after 72 hrs by MTT assay; type: functional, cell-based; summary of the method: as §1
[6] = test system: MCF7; assay: Cytotoxicity against human MCF7 cells after 72 hrs by MTT assay; type: functional, cell-based; summary of the method: as §1
[7] = test system: PA-1; assay: Cytotoxicity against human PA1 cells after 72 hrs by MTT assay; type: functional, cell-based; summary of the method: as §1
[8] = test system: MIA PaCa-2; assay: Cytotoxicity against human MIAPaCa2 cells after 72 hrs by MTT assay; type: functional, cell-based; summary of the method: as §1
[9] = test system: SW-620; assay: Cytotoxicity against human SW620 cells after 72 hrs by MTT assay; type: functional, cell-based; summary of the method: as §1
[10] = test system: MDA-MB-231; assay: Induction of apoptosis in human MDA-MB-231 cells assessed as appearance of fragmented nuclei at 0.74 uM after 24 hrs by Hoechst staining; type: functional, cell-based
Summary of the method: (§2)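 1 × 10^4 cells grown on coverslips, treated 24 h, PBS-washed, fixed in 4% paraformaldehyde 15 min. Stained with Hoechst at 1.0 ug/ml for 15 min at 4 °C, washed, mounted, and examined by fluorescence microscopy; untreated cells as control.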

[11] = test system: MCF7; assay: Induction of apoptosis in human MCF7 cells assessed as DNA fragmentation at 0.74 uM after 24 hrs; type: functional, cell-based
Summary of the method: (§3)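 Treated 24 h with 0.25–0.74 range. Then 1 × 10^5 cells trypsinized, PBS-washed (4 °C, pH 7.4), lysed 10 min on ice (10 mM Tris-HCl pH 7.4, 10 mM EDTA, 0.5% SDS). RNase A 1 h at 37 °C, then proteinase K 4 h at 50 °C. DNA ethanol/sodium acetate precipitated, run on 1.5% agarose with ethidium bromide, viewed under UV.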

[12] = test system: MCF7; assay: Induction of apoptosis in human MCF7 cells assessed as DNA fragmentation at 0.25 uM after 24 hrs; type: functional, cell-based; summary of the method: as §3
[13] = test system: MDA-MB-231; assay: Induction of apoptosis in human MDA-MB-231 cells assessed as DNA fragmentation at 0.25 uM after 24 hrs; type: functional, cell-based; summary of the method: as §3
[14] = test system: MDA-MB-231; assay: Induction of apoptosis in human MDA-MB-231 cells assessed as appearance of fragmented nuclei at 0.5 uM after 24 hrs by Hoechst staining; type: functional, cell-based; summary of the method: as §2
[15] = test system: MCF7; assay: Induction of apoptosis in human MCF7 cells assessed as appearance of fragmented nuclei at 0.74 uM after 24 hrs by Hoechst staining; type: functional, cell-based; summary of the method: as §2
[16] = test system: MCF7; assay: Induction of apoptosis in human MCF7 cells assessed as appearance of fragmented nuclei at 0.5 uM after 24 hrs by Hoechst staining; type: functional, cell-based; summary of the method: as §2
[17] = test system: MDA-MB-231; assay: Induction of apoptosis in human MDA-MB-231 cells assessed as DNA fragmentation at 0.74 uM after 24 hrs; type: functional, cell-based; summary of the method: as §3
[18] = Mus musculus, NIH3T3, 72 h, read-out: IC50
[19] = Homo sapiens, DU-145, 72 h, read-out: IC50
[20] = Homo sapiens, K562, 72 h, read-out: IC50
[21] = Homo sapiens, MCF7, 72 h, read-out: IC50
[22] = Homo sapiens, PA-1, 72 h, read-out: IC50
[23] = Homo sapiens, MIA PaCa-2, 72 h, read-out: IC50
[24] = Homo sapiens, SW-620, 72 h, read-out: IC50
[25] = Homo sapiens, A549, 72 h, read-out: IC50

Q: What does the source list for `CCCNc1nc(NCCC)nc(N2[C@@H](c3ccc(C)cc3)c3[nH]c4ccccc4c3C[C@@H]2C(=O)OC)n1` (racemic)?
A: IC50 ([1]; nih3t3): Not Active; IC50 ([2]; du-145): Not Active; IC50 ([3]; a549): Not Active; IC50 ([4]; Homo sapiens, KB, 72 h): 0.665 µM; IC50 ([5]; k562): Not Active; IC50 ([6]; mcf7): Not Active; IC50 ([7]; pa-1): Not Active; IC50 ([8]; mia paca-2): Not Active; IC50 ([9]; sw-620): Not Active

Q: Which IC50 [1, 18] does the source give for `COC(=O)[C@H]1Cc2c([nH]c3ccccc23)[C@H](c2ccccc2)N1c1nc(N2CCN(C)CC2)nc(N2CCN(C)CC2)n1` here?
A: Its IC50 is 6 µM.

Q: What about the IC50 [2, 19] of the same compound?
A: The IC50 was 2.81 µM.

Q: And the IC50 ([4]; Homo sapiens, KB, 72 h)?
A: The IC50 was 1.98 µM.

Q: What about the IC50 [5, 20] of the same compound?
A: The IC50 was 5.34 µM.

Q: What about the IC50 [6, 21] of the same compound?
A: Its IC50 is 6.21 µM.

Q: And the IC50 [7, 22]?
A: Its IC50 is 1.93 µM.

Q: What about the IC50 [8, 23] of the same compound?
A: Its IC50 is 6.11 µM.

Q: And the IC50 [9, 24]?
A: Its IC50 is 2.84 µM.

Q: For `COC(=O)[C@@H]1Cc2c([nH]c3ccccc23)[C@@H](c2ccc(OC)cc2)N1c1nc(N2CCN(C)CC2)nc(N2CCN(C)CC2)n1`, which Activity [10] is on record?
A: The Activity was “Active”.

Q: And the Activity [11]?
A: The Activity was “Active”.

Q: And the Activity [12]?
A: Its Activity is “Active”.

Q: What about the Activity [13] of the same compound?
A: Its Activity is “Active”.

Q: And the Activity [14]?
A: The Activity was “Active”.

Q: What about the Activity [15] of the same compound?
A: The Activity was “Active”.

Q: What about the Activity [16] of the same compound?
A: Its Activity is “Active”.

Q: And the Activity [17]?
A: Its Activity is “Active”.

Q: With `COC(=O)[C@@H]1Cc2c([nH]c3ccccc23)[C@@H](c2ccc(OC)cc2)N1c1nc(N2CCN(C)CC2)nc(N2CCN(C)CC2)n1` (racemic) as the compound, how does the IC50 ([1]; nih3t3, read-out: IC50) read?
A: Its IC50 is 4.78 µM.

Q: And the IC50 [2, 19]?
A: Its IC50 is 10.5 µM.

Q: What about the IC50 ([3]; a549, read-out: IC50) of the same compound?
A: The IC50 was 5.67 µM.

Q: What about the IC50 ([4]; kb) of the same compound?
A: Its IC50 is 1.87 µM.

Q: And the IC50 ([5]; k562)?
A: The IC50 was “Not Active”.

Q: And the IC50 ([6]; mcf7, read-out: IC50)?
A: Its IC50 is 12.4 µM.

Q: And the IC50 [7, 22]?
A: The IC50 was 2.03 µM.

Q: What about the IC50 ([8]; mia paca-2, read-out: IC50) of the same compound?
A: The IC50 was 6.35 µM.

Q: And the IC50 ([9]; sw-620, read-out: IC50)?
A: Its IC50 is 4.26 µM.

Q: What does the source list for `COC(=O)[C@@H]1Cc2c([nH]c3ccccc23)[C@@H](c2ccc(C(C)C)cc2)N1c1nc(N2CCN(C)CC2)nc(N2CCN(C)CC2)n1`?
A: IC50 [1, 18]: 2.63 µM; IC50 ([2]; du-145): Not Active; IC50 [3, 25]: 1.75 µM; IC50 ([4]; Homo sapiens, KB, 72 h): 3.73 µM; IC50 [5, 20]: 2.24 µM; IC50 [6, 21]: 6.73 µM; IC50 [7, 22]: 2.89 µM; IC50 ([8]; mia paca-2): Not Active; IC50 [9, 24]: 5.92 µM

Q: Which results are given for `COC(=O)[C@@H]1Cc2c([nH]c3ccccc23)[C@H](c2cc(OC)c(OC)c(OC)c2)N1c1nc(N2CCN(C)CC2)nc(N2CCN(C)CC2)n1` (racemic)?
A: IC50 [1, 18]: 6.71 µM; IC50 [2, 19]: 5.22 µM; IC50 ([4]; Homo sapiens, KB, 72 h): 17.9 µM; IC50 [6, 21]: 5.96 µM; IC50 [7, 22]: 5.32 µM

Q: With `COC(=O)[C@@H]1Cc2c([nH]c3ccccc23)[C@@H](c2ccc(C)cc2)N1c1nc(N2CCN(C)CC2)nc(N2CCN(C)CC2)n1` (racemic) as the compound, how does the IC50 ([1]; nih3t3) read?
A: The IC50 was “Not Active”.

Q: What about the IC50 ([2]; du-145) of the same compound?
A: Its IC50 is “Not Active”.

Q: And the IC50 ([3]; a549)?
A: The IC50 was “Not Active”.

Q: And the IC50 ([4]; Homo sapiens, KB, 72 h)?
A: The IC50 was 0.106 µM.

Q: What about the IC50 ([5]; k562) of the same compound?
A: The IC50 was “Not Active”.

Q: What about the IC50 ([6]; mcf7) of the same compound?
A: Its IC50 is “Not Active”.

Q: And the IC50 ([7]; pa-1)?
A: Its IC50 is “Not Active”.

Q: What about the IC50 ([8]; mia paca-2) of the same compound?
A: The IC50 was “Not Active”.

Q: And the IC50 ([9]; sw-620)?
A: The IC50 was “Not Active”.

Q: Which results are given for `COC(=O)[C@H]1Cc2c([nH]c3ccccc23)[C@H](c2cc(OC)c(OC)c(OC)c2)N1c1nc(N2CCN(C)CC2)nc(N2CCN(C)CC2)n1` (relative stereo)?
A: IC50 [1, 18]: 2.17 µM; IC50 [2, 19]: 2.01 µM; IC50 [3, 25]: 5.67 µM; IC50 ([4]; Homo sapiens, KB, 72 h): 2.43 µM; IC50 [5, 20]: 3 µM; IC50 ([6]; mcf7): Not Active; IC50 [7, 22]: 2.75 µM; IC50 [8, 23]: 7.54 µM; IC50 [9, 24]: 3.15 µM

Q: For `COC(=O)[C@H]1Cc2c([nH]c3ccccc23)[C@H](c2ccc(OC)cc2)N1c1nc(N2CCN(C)CC2)nc(N2CCN(C)CC2)n1`, which IC50 [1, 18] is on record?
A: Its IC50 is 3.16 µM.

Q: And the IC50 [2, 19]?
A: Its IC50 is 2.58 µM.

Q: And the IC50 ([4]; Homo sapiens, KB, 72 h)?
A: The IC50 was 0.99 µM.

Q: What about the IC50 [5, 20] of the same compound?
A: Its IC50 is 6 µM.

Q: And the IC50 [6, 21]?
A: The IC50 was 11 µM.

Q: What about the IC50 [7, 22] of the same compound?
A: Its IC50 is 2.05 µM.

Q: What about the IC50 [8, 23] of the same compound?
A: Its IC50 is 6.23 µM.

Q: And the IC50 [9, 24]?
A: Its IC50 is 2.15 µM.

Q: Which results are given for `COC(=O)[C@H]1Cc2c([nH]c3ccccc23)[C@@H](c2ccc(OC)cc2)N1c1nc(N2CCN(C)CC2)nc(N2CCN(C)CC2)n1`?
A: IC50 [1, 18]: 5.28 µM; IC50 [2, 19]: 2.45 µM; IC50 [3, 25]: 11.5 µM; IC50 ([4]; Homo sapiens, KB, 72 h): 1.82 µM; IC50 [5, 20]: 4.48 µM; IC50 [6, 21]: 12.3 µM; IC50 [7, 22]: 3.34 µM; IC50 [8, 23]: 5.26 µM; IC50 [9, 24]: 3.27 µM
